Reference: article PMC3913000 (Nature chemical biology, 2013)
“Also recorded” adds a separate entry of the source.

Experiments:
IgE = conditions: read-out: Kd for IgE (nucleotide-binding site ligand); cited from earlier work
RBL cells = test: Inhibition of allergen-induced RBL mast cell degranulation; assay type: cell-based, rat; conditions: equimolar IgE^DNP and IgE^dansyl; 500 nM HtTA [dansyl2NF2]
IgE^dansyl = test: Fluorescence quenching assay, hapten binding to IgE^dansyl; conditions: dansyl-IgE^dansyl versus NF-IgE^DNP
Method in brief: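 Monovalent hapten titrated into 10 nM IgE in PBS. Binding read as quenching of IgE tryptophan fluorescence at 335 nm, which occurs only when hapten and IgE are in proximity (<10 nm). Monovalent binding constants were derived from the quenching. At least triplicate.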

Compound	Kd (IgE)	inhibition of HtTA [dansyl2NF2]-induced degranulation (RBL cells)	difference in affinity between dansyl-IgE^dansyl and NF-IgE^DNP pairs (IgE^dansyl)
O=C(O)CCCc1c[nH]c2ccccc12 [IBA, indole-3-butyric acid]	4.5 ± 0.6 µM	did not inhibit degranulation; also recorded: no inhibition of mast cell degranulation was observed	–
dansyl	–	–	760 fold
